High-throughput results (PubChem BioAssay)
Only some compounds are listed: those with a hit (about 12% of all), similar ones and a draw of the others.
Arbovirus anti: antivirals against arbovirus infection, primary screen, cell-based, full library, 10K replicate subset | arbovirus infection cell-based antiviral screen | inhibition, % at 10 µM | 0.37% of 200,000 active | AID 1251, 2008; in the data active means inhibition above about 30%
L major viab: Leishmania major promastigote growth inhibition, primary screen. Leishmania major promastigotes, resazurin fluorescence viability. 9% of 200,000 active. inhibition, % at 10 µM. AID 1063, 2008;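 further: promastigotes grown with compound for 44 hours at 28 °C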
PKD1 inh: inhibitors of human PKD1 kinase, biochemical, fluorescence polarization; inhibition, % (no concentration beside the values); 0.056% of 200,000 active; AID 797, 2007; Serine/threonine-protein kinase D1 (Homo sapiens), Q15139; PKD1 kinase fluorescence polarization assay
Rad51 HR inh: human RAD51 strand exchange inhibitors, primary screen, biochemical, fluorescence; DNA repair protein RAD51 homolog 1 (Homo sapiens), Q06609; hRad51 DNA strand exchange, fluorescence dequenching; inhibition, % at 10 µM; 0.085% of 200,000 active; AID 1385, 2008;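 active means inhibition above 40% at the single screening dose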;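 further: 0% = DMSO control wells and 100% = blanks with heterologous ssDNA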
Target sequence (Q06609 whole entry, looked up): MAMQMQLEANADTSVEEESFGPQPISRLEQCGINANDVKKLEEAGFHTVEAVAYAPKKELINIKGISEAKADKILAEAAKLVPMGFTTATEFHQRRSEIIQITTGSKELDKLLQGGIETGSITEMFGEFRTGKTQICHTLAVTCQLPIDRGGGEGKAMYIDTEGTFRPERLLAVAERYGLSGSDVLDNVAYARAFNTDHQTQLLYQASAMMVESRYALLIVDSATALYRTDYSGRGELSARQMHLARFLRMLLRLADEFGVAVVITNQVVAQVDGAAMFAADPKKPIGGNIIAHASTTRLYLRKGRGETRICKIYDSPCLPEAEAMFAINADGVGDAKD
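material = hRad51 filaments on single-stranded DNA | timing = filaments 15 min 37 °C, then compound 30 min | signal = FRET fluorescence dequenching, excitation 485 nm, emission 520 nm | benchmarks = control wells and blank wells on each plate | evaluation = percent inhibition relative to plate controls and blanks | compound = 10 µM final, single point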
CHOP inh: inhibitors of CHOP promoter induction, primary screen, cell-based, unfolded protein response, luciferase reporter; AID 2732, 2010; inhibition, % at 10 µM; 3.8% of 220,000 active; CHO-K1 CHOP-promoter luciferase, tunicamycin-induced, 15-18 h;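 active means compounds that reduced the stress-induced luciferase reporter signal by more than about 70% of percent inhibition, limit read from the data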;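 further: 0% = tunicamycin plus vehicle and 100% = wells without tunicamycin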
Wee1 stabilizer: Wee1 degradation inhibitors, primary screen, cell-based, HeLa, Wee1K328M-luciferase, luminescence. Wee1-like protein kinase (Homo sapiens), P30291. reporter increase, % at 5 µM. 1.2% of 220,000 active. HeLa Luc-Wee1K328M stability; 100% = proteasome inhibitor MG132 effect. AID 1321, 2008;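 active means activation above the mean of all tested compounds plus 3 SD, set per screening run, cut at about 8.8% in these data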;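 further: cells exposed to compound for 20 h before luminescence read; 0% = DMSO alone and 100% = MG132 at 30 µM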
Active calls of the source: *; / = no result shown. Unless noted, no stated cut-off is given here; in the data, active means inhibition above about 50%; inactive means the rest.

SMILES | Arbovirus anti | L major viab | PKD1 inh | Rad51 HR inh | CHOP inh | Wee1 stabilizer
O=Nc1c(O)n(Cc2c(Cl)cccc2Cl)c2ccccc12 | 3 | -5 | -2 | 2 | 91* | 1
O=C(Nc1nc2ccc(S(=O)(=O)N3CCCC3)cc2s1)c1ccccn1 | -21 | 99* | -4 | 2 | 8 | 0
O=C(Nc1nc(-c2ccccc2)c(-c2ccccc2)s1)c1ccc(S(=O)(=O)N2CCCCC2)cc1 | 12 | 99* | -11 | -1 | 41 | 5
CCCNC(=O)C1CCN(c2cc(-c3ccccc3)nc3ncnn23)CC1 | -4 | -2 | -3 | -4 | -23 | -2
C/C(CC(=O)Nc1ccc(F)cc1)=N\NC(=O)COc1ccccc1 | -7 | -5 | -3 | 4 | -17 | 7
COCCNC(=O)c1cc2nc(-c3ccc(F)cc3)cc(C(F)(F)F)n2n1 | 10 | -3 | 6 | 12 | 16 | 0
Cc1ccc2nc(CSc3nnc4ccccn34)cc(=O)n2c1 | 23 | -5 | -9 | -12 | 25 | -2
CC(C)c1ccccc1-n1c(SCC(=O)N2CCN(c3ccccc3)CC2)nnc1-c1cccnc1 | -13 | 96* | -4 | 4 | 37 | -2
CCOc1ccc(N(CC(=O)NC2CCCC2)C(=O)CSc2nnc(COc3ccccc3)o2)cc1 | -10 | 11 | -8 | -5 | 68 | -1
CCN(CC)CCCn1c(=S)[nH]c2ccccc2c1=O | 5 | 1 | -7 | -9 | 21 | -1
C=C(C)C1CC=C(C)/C(=N\NC(=S)Nc2ccc(C)cc2)C1 (stereo not drawn) | -9 | 14 | -3 | 6 | 4 | 6
O=C(CSc1nnc(-c2cccnc2)n1-c1ccc(SC(F)F)cc1)N1CCCc2ccccc21 | 8 | 88* | -8 | -3 | 31 | 7
Cc1cccc2sc(N(CCCN(C)C)C(=O)c3nc4ccccc4s3)nc12 | 9 | 78* | 4 | 5 | 75* | -1
CSCCC(NS(=O)(=O)c1ccc(Cl)cc1)C(=O)OCc1c(Cl)cccc1Cl (stereo not drawn) | -5 | 99* | -10 | 8 | 86* | 3
N#Cc1c(N)nc(Sc2ccc(Cl)cc2)c(C#N)c1-c1ccccc1Cl | / | / | / | 14 | 28 | -1
CCC(C)c1ccccc1NC(=O)CN1CCN(C/C=C/c2ccccc2)CC1 (stereo not drawn) | -2 | 96* | -5 | 2 | 75* | 5
O=C(COc1ccc([N+](=O)[O-])cc1)N/N=C/c1ccccn1 | -13 | 2 | 1 | -2 | -9 | -2
CCOC(=O)c1ccccc1NC(=O)C1CC(=O)N(c2ccccc2)C1 (stereo not drawn) | -5 | -8 | -4 | -5 | 4 | -3
c1csc(-c2nn3cnnc3c3ccccc23)c1 | -6 | 0 | -8 | 13 | 10 | 0
Cc1ccc(S(=O)(=O)N2CCC(NC(=O)OC(C)C)CC2)cc1 | 0 | -3 | -3 | 17 | 21 | 3
Cc1cccc(C(=O)NC(C(=O)Nc2nc(-c3ccccn3)cs2)C(C)C)c1 (stereo not drawn) | -25 | 98* | -1 | -17 | 34 | 0
OCC1(Cc2cccc(Cl)c2)CCCN(Cc2sc(N3CCCC3)nc2Cl)C1 (stereo not drawn) | 5 | 14 | -5 | -2 | 58 | -2
COc1cc(-c2nnc(COC(=O)c3c4c(nc5ccccc35)CCCC4)o2)cc(OC)c1OC | 6 | -4 | 8 | 11 | 38 | 10.0*
Nc1nc2ccccc2n1/N=C/c1ccc(-c2ccccc2)o1 | 39* | 10 | -9 | / | 48 | 0
O=C(N/N=C/c1ccccn1)c1ccc([N+](=O)[O-])cc1 | -9 | 55* | -3 | -55 | -16 | 8
SMILES | Arbovirus anti | L major viab | PKD1 inh | Rad51 HR inh | CHOP inh | Wee1 stabilizer
O=C(N/N=C/c1ccccn1)c1ccc(N/N=C/c2ccccn2)cc1 | -4 | -12 | -1 | -4 | -22 | 2
CC(C)(C)c1ccc(-c2nc3n(c(=O)c2C#N)CCS3)cc1 | 6 | 27 | -7 | -1 | -15 | -2
COc1ccc(NC(=O)N2CCN(c3nc(-c4cccc(OC)c4)cs3)CC2)cc1 | -14 | 79* | -14 | 1 | 22 | 2
COc1ccc2c(c1)c1ncn(CCN3CCNCC3)c(=O)c1n2C | -5 | 20 | 0 | -10 | 74* | -2
COc1ccc(-c2nn(-c3ccccc3)cc2/C=C/C(=O)N2CCOCC2)cc1OC | -13 | 28 | -6 | -6 | 14 | -1
CCOc1ccc(C/C(O)=C2\C(=O)CC(C)(C)CC2=NCC(=O)O)cc1OCC | 0 | -4 | 0 | -27 | 5 | 5
O=C(N/N=C/c1ccccn1)c1ccc(Br)cc1 | -2 | 97* | 6 | -4 | 11 | 0
CCCSc1nc(N2CCOCC2)c2c(c1C#N)CCCC2 | -28 | 3 | 0 | 8 | 46 | -2
O=C(c1ccccc1)c1ccc(OCC(O)CN2CCCCC2)cc1 (stereo not drawn) | -20 | 89* | 6 | -2 | 12 | -2
O=C(CN1C2=NCCN2c2ccccc21)C12CC3CC(CC(C3)C1)C2 | -9 | 101* | -16 | 6 | 3 | 0
CCO[C@H]1OC(C(=O)N2CCN(Cc3ccc4c(c3)OCO4)CC2)=C[C@@H](c2cn(C(C)=O)c3ccccc23)[C@@H]1CCCO | -17 | 47 | 0 | / | 48 | 2
COc1ccc(C(=O)CN2C3=NCCCN3c3ccccc32)cc1OC | 11 | -8 | -9 | / | -5 | 0
COc1ccc(Cl)cc1S(=O)(=O)N1CCCC1=O | 18 | -4 | -5 | 2 | 7 | 10.0*
Cc1cccc(C(=O)N/N=C/c2ccccn2)c1 | -10 | 14 | -4 | -8 | 7 | -2
COc1cccc(-c2csc(N3CCN(C(=S)Nc4ccccc4Cl)CC3)n2)c1 | -1 | 100* | 0 | -2 | 15 | 0
CS(=O)(=O)CC(=O)Nc1ccc2nc3n(c(=O)c2c1)CCCCC3 | / | / | / | / | -3 | 1
O=C(Nc1nc(-c2ccccn2)cs1)c1ncc(Cl)c(Cl)c1Cl | -19 | 101* | -4 | -8 | 54 | -2
O=C(NCc1nc(-c2ccc(C(F)(F)F)cc2)no1)c1cccs1 | / | / | / | / | 22 | 9.6*
CSCCC(NS(=O)(=O)c1ccc(Cl)cc1)C(=O)OCC(=O)N(C(C)C)C(C)C (stereo not drawn) | 3 | 5 | -1 | 0 | 52 | 0
Cc1cc(NC(=O)CC#N)n(-c2ccccc2)n1 | 2 | -5 | -2 | 12 | 2 | 0
COc1ccc(C(=O)N2CCCN(C)CC2)cc1S(=O)(=O)N1CCCc2ccccc21 | -4 | 55* | -2 | -2 | -37 | -1
CCOc1ccc(NC2OC(CO)C(O)C(O)C2O)c([N+](=O)[O-])c1 (stereo not drawn) | 5 | -2 | -4 | -4 | 7 | 0
N#Cc1cc(S(=O)(=O)c2ccc(Cl)cc2)c(N)[nH]c1=O | 3 | -5 | 5 | -4 | 8 | 11*
Cn1cccc1C(=O)Nc1nc(-c2ccccn2)cs1 | -26 | 100* | -2 | 2 | -40 | 3
